An excerpt weighted towards active compounds, which were near 3.3% of everything screened.
HTR2A ag – agonists of mouse serotonin 5-HT2A receptor (HTR2A); P35363; CHO-K1 mHTR2A beta-arrestin complementation, luminescence; percent of 30 µM serotonin response; activation, % at 7.6 µM; actives 0.66% (n = 360,000);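 active = activation above a run cutoff, the mean activation of all tested compounds plus 3 SD, cut at about 14% in these data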;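 also: 0% = plate median of compound wells and 100% = 30 µM serotonin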
Target sequence (P35363 whole entry, looked up): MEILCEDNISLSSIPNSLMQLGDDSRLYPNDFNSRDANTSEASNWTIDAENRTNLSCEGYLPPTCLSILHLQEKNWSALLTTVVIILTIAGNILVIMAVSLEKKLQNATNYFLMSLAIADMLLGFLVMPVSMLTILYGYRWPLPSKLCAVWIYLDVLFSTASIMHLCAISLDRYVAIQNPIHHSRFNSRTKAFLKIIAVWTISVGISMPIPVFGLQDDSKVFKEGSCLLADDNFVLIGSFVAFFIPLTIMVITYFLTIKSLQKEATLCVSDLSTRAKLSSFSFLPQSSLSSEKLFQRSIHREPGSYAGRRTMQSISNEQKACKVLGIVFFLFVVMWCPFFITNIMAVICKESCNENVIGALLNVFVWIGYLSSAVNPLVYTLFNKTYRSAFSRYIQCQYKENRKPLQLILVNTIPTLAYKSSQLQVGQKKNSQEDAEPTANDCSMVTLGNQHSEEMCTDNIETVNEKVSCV
HGIII-sPLA2 inh – Blocks human group III sPLA2 activity. Q9NZ20. QFRET BODIPY PC-A2 liposome hydrolysis, fluorescence. inhibition, % at 12.2 µM. actives 0.56% (n = 370,000);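 active = inhibition above mean plus 3 SD of compounds lying within the high and low control bounds, cut at about 19% in these data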;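 also: 0% = median of test compound wells and 100% = no enzyme DMSO wells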
Arrestin-AP2 inh – blocks beta-arrestin peptide binding to AP2 adaptin | FITC-arrestin peptide / GST-AP2 beads, flow cytometry; AP2 beta2 appendage carries R879A mutation | inhibition, % at 10 µM | actives 0.31% (n = 340,000);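 active = inhibition above a set limit, near 3 SD of compounds lacking own fluorescence, cut at about 54% in these data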;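 also: plate controls were DMSO wells for no effect and 5 µM unlabelled arrestin peptide for full effect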
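Test system: GST-tagged AP2 beta2-adaptin appendage (R879A) on 4 µm glutathione beads; also added: fluorescein-tagged arrestin peptide at 50 nM final; timing: 12 min plus 1 h, RT; signal: flow cytometry, FL1 (488/535 nm); read-out: percent drop in bead-associated FITC signal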
PfM18AAP inh – blocks P. falciparum M18 aspartyl aminopeptidase. recombinant PfM18AAP, H-Glu-NHMec fluorogenic cleavage. actives 1.2% (n = 290,000). inhibition, % at 7.35 µM;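 active = inhibition above the campaign mean inhibition over all tested compounds plus 3 SD, cut at about 28% in these data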;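 also: 0% = plate median of test compound wells and 100% = 2 mM ZnCl2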
Hep lipid drop – hepatic lipid droplet formation modulation; actives 0.4% (n = 240,000); AML12 mouse hepatocytes, oleate lipid droplets, BODIPY imaging; inhibition, % at 6.5 µM;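 active = lipid droplet intensity inhibited by at least 50%, with more than 500 cells counted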
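Assay system: AML12 hepatocytes (mouse) / Also added: 100 µM oleic acid challenge / Times: overnight treatment with compound plus oleate / Detection: high-content imaging of BODIPY-stained droplets and DAPI nuclei / Evaluation: % inhibition of lipid droplet signal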
NRP1-CendR mod – alters CendR peptide binding to human NRP-1. O14786. FAM-RPARPAR peptide binding to NRP-1, fluorescence polarization. inhibition, % at 25 µM. actives 0.85% (n = 360,000). AID 602438;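 active = inhibition or corrected inhibition above about 18%, plus a signal ratio from 0.5 to 1.5, limit read from the data, passing the limit was not always enough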
The depositor's hits bear a star; . = no result given.

SMILES	HTR2A ag	HGIII-sPLA2 inh	Arrestin-AP2 inh	PfM18AAP inh	Hep lipid drop	NRP1-CendR mod
Oc1ccc(/C=N/NC(=S)Nc2cccnc2)cc1O	-1	12	0	60*	2	-13
CC1CCN(C(=O)CSc2nncn2C)CC1	3	3	-4	-6	.	48*
CCOC(=O)[C@]12CCCC=C1N(CCC1=CCCCC1)C(=O)[C@H](CC(=O)N1CCCC1)C2	-3	-2	.	.	.	-10
COc1ccc(C2C(C(C)=O)=C(O)C(=O)N2c2nccs2)cc1OC (stereo not drawn)	3	1	3	6	-22	-1
Cc1cccc(C(=O)NC(=S)NNC(=O)COc2c(C)cccc2C)c1	0	2	7	30*	12	6
Cc1ccc(NC(=O)CSc2nnc(-c3ccc(S(=O)(=O)N4CCCC4)cc3)o2)cc1C	7	7	6	2	.	26*
CC(=O)N1CCCN(S(=O)(=O)c2ccc3c(c2)c(=O)n(C)c(=O)n3C)CC1	.	4	.	.	.	.
O=C(Nc1ccc(F)cc1)c1ccc(S(=O)(=O)N2CCOCC2)o1	9	-2	0	-13	7	25*
CCN(CCCNC(=O)CCc1nc(-c2ccc(OC)cc2)no1)c1cccc(C)c1	0	-13	5	32*	4	-2
Nc1[nH]c(C(=O)c2ccc(Cl)cc2)c(-c2ccc(Br)cc2)c1C(=O)c1c[nH]c2ccc(F)cc12	.	5	.	.	.	.
CC(C)C1Nc2ccc(C(=O)NCc3ccco3)cc2NC1=O (stereo not drawn)	0	-4	26	30*	16	5
C[C@@H]1CCCCO[C@H](CN(C)S(=O)(=O)c2ccc(F)cc2)[C@@H](C)CN([C@H](C)CO)C(=O)c2cc(NC(=O)Nc3ccc(C(F)(F)F)cc3)ccc2O1	-2	-24	.	.	.	-26
COC(=O)CCCC1=CC2=CC(=O)C(C)(OC(=O)c3cccs3)C(=O)C2=CN1Cc1ccco1 (stereo not drawn)	-5	-6	16	.	.	14
COc1ccc(CN2C(C(=O)NCC(C)C)CSCCS2(=O)=O)cc1 (stereo not drawn)	.	4	.	.	.	.
NS(=O)(=O)c1ccc(CNC(=S)NCc2ccc(F)cc2)cc1	11	5	-2	2	7	25*
CCN1CCN(C2=C(NS(=O)(=O)c3ccc(C)cc3)C(=O)c3ccccc3C2=O)CC1	-5	-2	1	31*	-15	17
O=C(Cc1ccc(F)cc1)N1CCN=C1SCc1ccc([N+](=O)[O-])cc1	-1	1	7	18	-30	22*
CC(C)NC(=O)CCN1C(=O)c2ccccc2Sc2ncccc21	-2	1	3	2	4	4
CC(C)(C)C(=O)N1CCN(c2ccc3c(c2)C2CC3CCN2C(=O)OCc2ccccc2)CC1 (stereo not drawn)	-6	8	.	.	.	9
Cc1nc(SCC(=O)N2CCOCC2)c2c(=O)n(C)c(=O)n(CC(C)C)c2n1	-2	2	-1	.	.	24*
COc1cccc(NC(=O)NC2CCCCN(Cc3ccccc3C)C2=O)c1 (stereo not drawn)	.	-7	.	.	.	.
COC(CNC(=O)[C@H](Cc1ccccc1)NC1(C(=O)NC2CCCCC2)CCCC1)OC	.	8	.	.	.	.
CCc1ccccc1NC(=O)CSc1nc2ccccc2nc1N1CCOCC1	4	0	28	4	-1	-9
O=C(Nc1cccc(-c2nc3ccccc3[nH]2)c1)c1ccccn1	-4	-4	-5	31*	-3	-6
O=C1CCC[C@@H]2Cc3nc4cc5c(cc4cc3[C@@H]3CCN1[C@H]23)OCO5	7	6	4	.	.	24*
Cc1c(OCC(=O)NCc2ccccn2)ccc2c3c(c(=O)oc12)CCCC3	-2	2	-4	2	-10	-4
COc1cccc(/C=C/C(=C2/C(=O)N(c3ccccc3)N=C2C)c2ccc(C)cc2)c1OC	0	7	1	-10	74*	-1
O=[N+]([O-])c1ccc(NN=Cc2ccccc2O)nc1	-23	-4	2	.	.	0
COc1cc(/C=c2\sc3n(c2=O)CCCN=3)ccc1O	-4	3	20	0	.	-17
Cc1ccc(N=Nc2c(N)[nH]n3c(=O)cc(C)nc23)cc1	-4	-5	11	31*	.	-9

Screening data from PubChem.
